Molecular target: Protein phosphatase methylesterase 1 (Homo sapiens) (UniProt Q9Y570)
Experiment: lysate PME-1 activity-based profiling inhibitors – cell lysate, gel ABPP, fluorescence, HeLa, MDA-MB-231, late-stage follow-up (AID 463146)
Conditions: HeLa/MDA-MB-231 lysate, FP-Rh gel ABPP fluorescence, at 10 µM (top of the series)
How it was run: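 Timing: 30 min compound at 25 °C, 20 min probe | Material: PME-1 in HeLa or MDA-MB-231 lysate | Evaluation: % inhibition from PME-1 band intensity | Signal: SDS-PAGE separation with in-gel fluorescence scanning of probe labeling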

Protein phosphatase methylesterase 1 (Homo sapiens), sequence (Q9Y570 whole entry, looked up): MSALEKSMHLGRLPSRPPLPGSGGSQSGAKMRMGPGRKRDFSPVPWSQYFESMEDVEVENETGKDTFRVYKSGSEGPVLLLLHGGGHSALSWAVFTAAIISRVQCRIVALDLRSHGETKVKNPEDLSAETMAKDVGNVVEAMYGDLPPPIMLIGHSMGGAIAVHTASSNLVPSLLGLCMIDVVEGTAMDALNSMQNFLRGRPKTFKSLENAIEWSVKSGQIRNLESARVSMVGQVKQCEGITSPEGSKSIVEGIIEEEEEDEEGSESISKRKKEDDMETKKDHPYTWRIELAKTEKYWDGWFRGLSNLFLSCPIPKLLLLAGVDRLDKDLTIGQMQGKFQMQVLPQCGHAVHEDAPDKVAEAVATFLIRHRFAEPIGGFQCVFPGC

Row | inhibition (HeLa Lysate) [%] | inhibition (MDA-MB-231 Lysate) [%] | SMILES
1 | 100 | – | COC(=O)N1C(=O)[C@@](c2ccccc2)(C2CCCCC2)N1C(=O)OC
2 | 100 | 100 | COC(=O)N1C(=O)[C@](c2ccccc2)(C2CCCC2)N1C(=O)OC
3 | 100 | 100 | COC(=O)N1C(=O)[C@](c2ccccc2)(C2CCCCC2)N1C(=O)OC
4 | 100 | – | COC(=O)N1C(=O)[C@@](c2ccccc2)(C2CCCC2)N1C(=O)OC
